Experimental data: ChEMBL document CHEMBL1124084, “Studies on scavengers of active oxygen species. 1. Synthesis and biological activity of 2-O-alkylascorbic acids” (J Med Chem, 1988)
pIC50: −log10 of the molar value. The source made the active and inactive calls. No cut-off for these calls is given here.

What was measured:
Rattus norvegicus [1] = organism: Rattus norvegicus; assay: Antilipid peroxidation was measured at 10e-5 M concentration.; type: functional
Method in brief: (§1)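 Rat brain lipid peroxidation: brains from male SD rats (12 weeks old), exsanguinated under pentobarbital anaesthesia, homogenized to 5% in phosphate buffer pH 7.4. Homogenate incubated with test drug at 37 °C for 1 h. Lipid peroxide quantified by the thiobarbituric acid method.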

Rattus norvegicus [2] = assay: Effect of AOS scavenger on premeture ventricular complexes PVCs, arrhythmias induced by ischemia-reperfusion in anesthetized rat, duration at 10 mg/kg; type: functional, Cardiac ventricle
Rattus norvegicus [3] = assay: Effect of AOS scavenger on ventricular tachycardia (VT),arrhythmias induced by ischemia-reperfusion in anesthetized rat, duration at 10 mg/kg; type: functional, Cardiac ventricle
Rattus norvegicus [4] = assay: Effect of AOS scavenger on ventricular tachycardia (VT), arrhythmias induced by ischemia-reperfusion in anesthetized rat, frequency, times at 10 mg/kg; type: functional, Cardiac ventricle
Rattus norvegicus [5] = assay: Effect of AOS scavenger on ventricular fibrillation (VF), arrhythmias induced by ischemia-reperfusion in anesthetized rat, frequency, times at 10 mg/kg; type: functional, Cardiac ventricle
Rattus norvegicus [6] = assay: Effect of AOS scavenger on ventricular fibrillation (VF),arrhythmias induced by ischemia-reperfusion in anesthetized rat, incidence at 10 mg/kg; 3/6; type: functional, Cardiac ventricle
Rattus norvegicus [7] = assay: Effect of AOS scavenger on ventricular fibrillation (VF),arrhythmias induced by ischemia-reperfusion in anesthetized rat, duration at 10 mg/kg; type: functional, Cardiac ventricle
[8] = Reducing activity determined by the use of stable radical alpha,alpha-di-phenyl-beta-picrylhydrazyl (DPPH); parameters: concentration or dose not given beside the values
Rattus norvegicus [9] = assay: Effect of AOS scavenger on ventricular tachycardia (VT),arrhythmias induced by ischemia-reperfusion in anesthetized rat, incidence at 10 mg/kg
Rattus norvegicus [10] = organism: Rattus norvegicus; assay: Antilipid peroxidation was determined; type: functional; method in brief: as §1
Rattus norvegicus [11] = assay: Effect of AOS scavenger on ventricular tachycardia (VT),arrhythmias induced by ischemia-reperfusion in anesthetized rat, frequency, times at 10 mg/kg; type: functional, Cardiac ventricle
Rattus norvegicus [12] = organism: Rattus norvegicus; assay: Inhibition of lipid peroxidation was determined with rat brain tissue homogenates; type: functional
Method in brief: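 Brains excised from male SD rats (12 weeks), exsanguinated under pentobarbital anesthesia; 5% homogenate in phosphate buffer pH 7.4 incubated with test drug 1 h at 37 °C; lipid peroxide quantified by thiobarbituric acid method.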

Rattus norvegicus [13] = assay: Effect of AOS scavenger on ventricular fibrillation (VF),arrhythmias induced by ischemia-reperfusion in anesthetized rat, incidence at 10 mg/kg; 4/7; type: functional, Cardiac ventricle
Rattus norvegicus [14] = assay: Effect of AOS scavenger on ventricular tachycardia (VT),arrhythmias induced by ischemia-reperfusion in anesthetized rat, incidence at 10 mg/kg; 6/7; type: functional, Cardiac ventricle
Rattus norvegicus [15] = assay: Effect of AOS scavenger on ventricular fibrillation (VF),arrhythmias induced by ischemia-reperfusion in anesthetized rat, duration at 10 mg/kg
Rattus norvegicus [16] = assay: Effect of AOS scavenger on ventricular fibrillation (VF),arrhythmias induced by ischemia-reperfusion in anesthetized rat, frequency at 10 mg/kg
Rattus norvegicus [17] = organism: Rattus norvegicus; assay: Antilipid peroxidation was determined; No effect; type: functional; method in brief: as §1
Rattus norvegicus [18] = assay: Effect of AOS scavenger on ventricular tachycardia (VT),arrhythmias induced by ischemia-reperfusion in anesthetized rat duration at 10 mg/kg; type: functional, Cardiac ventricle
Rattus norvegicus [19] = assay: Effect of AOS scavenger on ventricular fibrillation (VF),arrhythmias induced by ischemia-reperfusion in anesthetized rat; incidence at 10 mg/kg 7/8; type: functional, Cardiac ventricle
Rattus norvegicus [20] = assay: Effect of AOS scavenger on ventricular tachycardia (VT),arrhythmias induced by ischemia-reperfusion in anesthetized rat, incidence at 10 mg/kg; 8/8; type: functional, Cardiac ventricle
Rattus norvegicus [21] = assay: Effect of AOS scavenger on ventricular tachycardia (VT), arrhythmias induced by ischemia-reperfusion in anesthetized rat at requency, times 10 mg/kg; type: functional, Cardiac ventricle
Rattus norvegicus [22] = assay: Effect of AOS scavenger on ventricular fibrillation (VF),arrhythmias induced by ischemia-reperfusion in anesthetized rat, incidence at 10 mg/kg; 2/7; type: functional, Cardiac ventricle

pIC50 (Rattus norvegicus [12])	Structure (SMILES)	PVCs (Rattus norvegicus [2])	Duration (Rattus norvegicus [3])	Frequency (Rattus norvegicus [4])	Frequency (Rattus norvegicus [5])	Duration (Rattus norvegicus [7])	Reducing activity [8]	Antilipid peroxidation (Rattus norvegicus [10])	Activity (Rattus norvegicus [2])	other results
	CCCCCCCCCCCCCCCCCCOC1=C(O)C(=O)OC1C(O)CO (configuration not stated)	3.9	<4 s	2.3	<0.8	<1.9 s	94.5%			Antilipid peroxidation (Rattus norvegicus [1]): 34.5%; Incidence (Rattus norvegicus [6]): 3 N; Incidence (Rattus norvegicus [9]): 4 N
5.25	CCCCCCCCCCCCCCCOC1=C(O)OC(C(O)CO)C1=O (configuration not stated)		11.9 s				95.4%	67.4%	<4.3 min	Frequency (Rattus norvegicus [11]): 5; Incidence (Rattus norvegicus [13]): 4 N; Incidence (Rattus norvegicus [14]): 6 N; Duration (Rattus norvegicus [15]): <3 s; Frequency (Rattus norvegicus [16]): <0.9
	O=C1C(OCc2ccccc2)=C(O)OC1C(O)CO (configuration not stated)	26.9 PVCs/min		3.9	2.5	79.9 s	93%			Antilipid peroxidation (Rattus norvegicus [17]): inactive; Duration (Rattus norvegicus [18]): <4.9 s; Incidence (Rattus norvegicus [19]): 7 N; Incidence (Rattus norvegicus [20]): 8 N
5.13	CCCCCCCCCCCCCCOC1=C(O)OC(C(O)CO)C1=O (configuration not stated)		12.9 s		<0.6	10.1 s	95.4%	54.8%	<3.5 min	Frequency (Rattus norvegicus [21]): <2.6; Incidence (Rattus norvegicus [22]): 2 N
